Measured values collected from several papers.
Protocols differ between the studies behind these lines.
Route: oral

Compound | system | conditions | bioavailability
C#Cc1cnc2nc(O)n(C(CC)CC)c2n1 | male beagle dog, plasma | 1 mg/kg | > 90%
Cc1cc(Nc2ccc(S(F)(F)(F)(F)F)cc2)n2nc(C(C)(F)F)nc2n1 | male beagle dog, plasma |  | ~20%
Fc1ccc(Nc2n[nH]c3cccnc23)cc1Cl | dog, plasma |  | 36%
N#C[C@@]1(c2ccc3c(N)ncnn23)O[C@H](CO)[C@@H](O)[C@H]1O | dog, plasma | 5 mg/kg | 92%
O=C(NCCN1CCCC1)c1cc(-c2ccc(CN3CCOCC3)cc2)nc2ccc(F)cc12 | male beagle dog, blood | 3 mg/kg | 46%
CC#Cc1cncc(-c2ccc3c(c2)[C@@]2(N=C(C)C(N)=N2)[C@]2(CC[C@H](OC)CC2)C3)c1 | male beagle dog, plasma | 3 µmol/kg | 80%
C=CC(=O)Nc1cc(Nc2nccc(Nc3cc(Cl)c(F)cc3C(C)(C)O)n2)c(OC)cc1N1CC[C@@H](N(C)C)C1 | beagle dog, plasma | 1 mg/kg | 48.8%
COc1ccc2c(c1OCc1ccccc1)C[C@@H](C(=O)O)N(C(=O)C(c1ccccc1)c1ccccc1)C2 | male beagle dog, plasma | 3 mg/kg | 39%
Oc1c(-n2ccnn2)cnn1-c1cc(N2CCOCC2)ncn1 | female dog, plasma | 1.5 mg/kg | 71%
